# Assay results of several laboratories.
# Protocols differ between the studies behind these lines.
Compound,system,conditions,Tmax [min]
CSc1cc(Oc2ccnc3[nH]c(=O)cnc23)ccc1NC(=O)Nc1cc(C(C)(C)C)nn1-c1ccccc1,"BALB/c mouse, plasma","oral, 10 mg/kg",180
CC=Cc1ccc(O)c(OC)c1,"mouse, lung","intranasal, 100 mg/kg",5
COc1cc(OC)c2nccc(N3CCc4c(cc(Cn5ccnc5)cc4-c4cn(C)nc4C(F)(F)F)C3=O)c2c1,"male CD-1 mouse, plasma","oral, 50 mg/kg",42
CCc1ccc(Cc2cc([C@@H]3O[C@H](CO)[C@@H](O)[C@H](O)[C@H]3O)cc3c2CCC3)cc1,"male C57BL/6 mouse, plasma","oral, 1 mg/kg",30
CNC(=O)c1cc(Oc2ccc(NC(=O)Nc3ccc(Cl)c(C(F)(F)F)c3)c(F)c2)cc[n+]1[O-],"mouse, plasma","oral, 10 mg/kg, single dose",324
COc1cc(C(=O)N2CCC(N3CCN(C)CC3)CC2)ccc1Nc1ncc2c(n1)N(C)c1ccccc1C(=O)N2C,"mouse, plasma","oral, 10 mg/kg",60
Cc1noc([C@H](Cc2c[nH]cn2)NC(=O)CN(CCCc2ccccc2)CC(=O)O)n1,"male C57BL/6 mouse, plasma","intraperitoneal, 30 mg/kg",10
COc1ccc(C(O)COc2ccc(-c3csc(-c4ccc(OCC(O)c5ccc(OC)c(OC)c5)cc4)n3)cc2)cc1OC (stereo not shown),"C57BL/6 mouse, plasma","oral, 10 mg/kg",60
CC(C)(C)c1ccc(O)c(CN(Cc2cc(C(C)(C)C)ccc2O)C2CCC(NC(N)=O)CC2)c1 (stereo not shown),"male C57BL/6 mouse, plasma","intraperitoneal, 25 mg/kg, single dose",15
C=CC(=O)N1CC2CC(n3nc(-c4ccc(C(=O)Nc5ccccn5)cc4)c4c(N)ncnc43)CC2C1 (stereo not shown),"SCID mouse, plasma","oral, 3 mg/kg",15
CNCCN(C)c1cc(C#N)cc(CCc2cc(C)cc(N)n2)c1,"male BALB/c mouse, brain","oral, 10 mg/kg",240
COc1ccc2c3c1O[C@H]1C[C@@H](OC(=O)c4ccccc4)C=C[C@@]31CCN(C)C2,"mouse, blood","intravenous, 3 mg/kg",3
c1ccc(-c2nc(N3CCC(c4ccccn4)C3)c3ccccc3n2)nc1 (stereo not shown),"female BALB/c mouse, plasma","oral, 50 mg/kg",78
NC[C@@H]1O[C@H](O[C@H]2[C@@H](O)[C@H](O[C@@H]3[C@@H](O)[C@H](N)C[C@H](N)[C@H]3O[C@H]3O[C@H](CO)[C@@H](O)[C@H](O)[C@H]3N)O[C@@H]2CO)[C@H](N)[C@@H](O)[C@@H]1O,"male BALB/c mouse, plasma","oral, 500 mg/kg",60
CS(=O)(=O)CCNCc1ccc(-c2ccc3ncnc(Nc4ccc(OCc5cccc(F)c5)c(Cl)c4)c3c2)o1,"nude mouse, plasma","oral, 100 mg/kg, single dose",120
CCc1cc(OC)c2nccc(N3CCc4c(cc(Cn5ccnc5)cc4-c4cn(C)nc4C(F)(F)F)C3=O)c2c1,"male CD-1 mouse, plasma","oral, 150 mg/kg",30
COc1nc(-c2cc(C)c(N[C@@H](C)c3c(F)cc(F)cc3F)nn2)ccc1-n1cnc(C)c1,"male CD-1 mouse, plasma","intravenous, 1 mg/kg, single dose",4.98
CC(C)(C)c1cc(NC(=O)Nc2ccc(Oc3ccnc4[nH]c(=O)cnc34)cc2F)n(-c2ccccc2)n1,"BALB/c mouse, plasma","oral, 10 mg/kg",30
CC1(C)CC[C@]2(C(=O)O)CC[C@]3(C)C(=CC[C@@H]4[C@@]5(C)C[C@@H](O)[C@H](OC(=O)/C=C/c6ccc(O)cc6)C(C)(C)[C@@H]5CC[C@]43C)[C@@H]2C1 (relative stereo),"mouse, plasma","intraperitoneal, 85 µmol/kg, single dose",30
CN1C(=O)c2ccccc2[S@+]([O-])c2ccc(C(=O)NCCc3cccs3)cc21,"male C57BL/6 mouse, plasma","intraperitoneal, 30 mg/kg, single dose",15
O=C(c1nc2ccc(F)cc2[nH]1)c1c[nH]c2c(F)cccc12,"female mouse, plasma","intraperitoneal, 6 mg/kg",~15
Cc1c(-c2cc3ccccc3n2Cc2ccc(F)cc2)nc2cc(C(=O)N3CCC[C@@H](N)C3)ccn12,"male BALB/c mouse, plasma","oral, 10 mg/kg",30
[Cl-].c1csc([I+]c2cccs2)c1,"mouse, plasma",intraperitoneal,≤ 1
Cc1cc(NC(=O)c2cccc3cc(-c4cccc5[nH]nc(N)c45)ccc23)ccc1F,"male CD-1 mouse, brain","oral, 10 mg/kg",120
COc1ccc2nccc(N3CCc4c(cc(Cn5ccnc5)cc4-c4cn(C)nc4C(F)(F)F)C3=O)c2c1,"male CD-1 mouse, plasma","oral, 50 mg/kg",78
CN1CCC[C@H](CN2c3ccccc3Sc3ccccc32)C1.Cl,"mouse, plasma","oral, 64 mg/kg, single dose",120
COc1nc(-c2cc(C)c(N[C@@H](C)c3ccc(F)cc3)nn2)ccc1-n1cnc(C)c1,"male CD-1 mouse, plasma","intravenous, 1 mg/kg, single dose",4.98
CCc1cc(C(=O)NC)c2nccc(N3CCc4c(cc(Cn5ccnc5)cc4-c4cn(C)nc4C(F)(F)F)C3=O)c2c1,"male CD-1 mouse, plasma","oral, 50 mg/kg",48
